# Data published in ChEMBL document CHEMBL1641418, “Discovery of isoindoline and tetrahydroisoquinoline derivatives as potent, selective PPARδ agonists” (Bioorg Med Chem Lett, 2011).
# Columns and labels:
# [1] = target: T1, Peroxisome proliferator-activated receptor delta (Homo sapiens, UniProt Q03181); experiment: Agonist activity at Gal4-fused human PPARdelta […] binding domain expressed in HEK293 cells by luciferase reporter gene assay; format: cell-based
# T1 sequence (Q03181 whole entry): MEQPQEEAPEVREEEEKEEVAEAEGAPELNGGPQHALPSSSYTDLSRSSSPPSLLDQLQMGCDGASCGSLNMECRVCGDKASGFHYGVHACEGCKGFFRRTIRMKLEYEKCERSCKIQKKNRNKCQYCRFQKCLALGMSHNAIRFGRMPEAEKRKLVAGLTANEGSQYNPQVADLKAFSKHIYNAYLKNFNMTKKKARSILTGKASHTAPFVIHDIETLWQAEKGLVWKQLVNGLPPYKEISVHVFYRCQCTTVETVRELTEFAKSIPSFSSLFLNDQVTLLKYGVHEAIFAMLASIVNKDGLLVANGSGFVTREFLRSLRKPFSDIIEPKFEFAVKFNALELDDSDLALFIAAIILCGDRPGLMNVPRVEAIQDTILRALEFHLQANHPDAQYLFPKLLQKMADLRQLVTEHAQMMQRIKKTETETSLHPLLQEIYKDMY
# [2] = target: T1, Peroxisome proliferator-activated receptor delta; experiment: Induction of PPARdelta-mediated PDK4 mRNA upregulation in human myoblast after 24 hrs
# Summary of the method: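 Myoblasts isolated from human vastus lateralis skeletal muscle by enzymatic digestion, then differentiated into myotubes for 7 days in 2% horse serum. Myotubes were exposed to compound for 24 h, and fold induction of PDK4 mRNA was measured. EC50 was taken from the dose–response curve, with GW501516 run as the reference agonist.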
# [3] = Lipophilicity, log D of the compound; format: physicochemical; conditions: octanol/water
# [4] = target: T2, Peroxisome proliferator-activated receptor alpha (Homo sapiens, UniProt Q07869); experiment: Agonist activity at Gal4-fused human PPARalpha […] binding domain expressed in HEK293 cells by luciferase reporter gene assay; format: cell-based
# T2 sequence (Q07869 whole entry): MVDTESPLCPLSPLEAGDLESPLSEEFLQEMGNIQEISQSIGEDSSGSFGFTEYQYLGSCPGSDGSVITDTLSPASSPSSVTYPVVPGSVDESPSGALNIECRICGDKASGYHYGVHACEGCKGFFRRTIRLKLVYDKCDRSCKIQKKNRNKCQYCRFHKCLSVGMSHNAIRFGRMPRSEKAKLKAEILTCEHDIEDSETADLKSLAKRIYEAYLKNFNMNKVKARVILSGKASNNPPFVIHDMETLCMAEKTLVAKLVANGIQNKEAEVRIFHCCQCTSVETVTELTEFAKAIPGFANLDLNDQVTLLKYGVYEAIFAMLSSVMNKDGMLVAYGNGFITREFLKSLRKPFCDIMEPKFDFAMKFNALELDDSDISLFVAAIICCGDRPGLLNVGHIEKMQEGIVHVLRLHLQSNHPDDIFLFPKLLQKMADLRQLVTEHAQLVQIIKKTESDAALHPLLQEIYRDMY
# [5] = target: T3, Peroxisome proliferator-activated receptor gamma (Homo sapiens, UniProt P37231); experiment: Agonist activity at Gal4-fused human PPARgamma […] binding domain expressed in HEK293 cells by luciferase reporter gene assay; format: cell-based
# T3 sequence (P37231 whole entry): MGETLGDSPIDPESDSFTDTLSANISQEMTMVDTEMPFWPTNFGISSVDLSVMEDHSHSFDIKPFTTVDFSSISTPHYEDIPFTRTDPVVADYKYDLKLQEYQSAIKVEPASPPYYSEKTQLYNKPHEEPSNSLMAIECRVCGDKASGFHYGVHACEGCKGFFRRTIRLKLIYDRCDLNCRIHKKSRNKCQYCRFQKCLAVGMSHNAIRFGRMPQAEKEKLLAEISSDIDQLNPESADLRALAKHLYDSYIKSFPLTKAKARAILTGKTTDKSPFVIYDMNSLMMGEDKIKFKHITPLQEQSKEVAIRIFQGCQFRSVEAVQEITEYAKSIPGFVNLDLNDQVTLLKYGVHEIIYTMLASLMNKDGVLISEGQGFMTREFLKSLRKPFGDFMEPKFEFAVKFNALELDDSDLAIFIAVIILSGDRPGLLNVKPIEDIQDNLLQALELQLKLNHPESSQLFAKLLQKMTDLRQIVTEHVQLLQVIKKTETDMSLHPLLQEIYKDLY
Structure (SMILES),EC50 [1] [nM],EC50 [2] [nM],logD [3],EC50 [4] [nM],EC50 [5] [nM]
Cc1cc(CN2CCC(C(=O)Nc3ccc(Cl)cc3Cl)C2)ccc1OCC(=O)O (stereo not given),1000,,,,
Cc1cc(CN2Cc3ccccc3C2C(=O)Nc2cc(Cl)ccc2Cl)ccc1OCC(=O)O (stereo not given),320,,,,
Cc1cc(CN2Cc3ccccc3C2C(=O)Nc2ccc(Cl)cc2)ccc1OCC(=O)O (stereo not given),2500,,,,
Cc1cc(CN2Cc3ccccc3C2C(=O)Nc2ccccc2)ccc1OCC(=O)O (stereo not given),> 60000,,,,
Cc1cc(CN2Cc3ccccc3C2C(=O)O)ccc1OCC(=O)O (stereo not given),> 20000,,,,

# Other lines, results leading:
EC50 [1] [nM],EC50 [2] [nM],logD [3],EC50 [4] [nM],EC50 [5] [nM],Structure (SMILES)
1600,,,,,Cc1cc(CN2CCCC2C(=O)Nc2ccc(Cl)cc2Cl)ccc1OCC(=O)O (stereo not given)
5,15,2.4,2500,> 20000,Cc1cc(CN2Cc3ccccc3C[C@H]2C(=O)Nc2ccc(Cl)cc2Cl)ccc1OCC(=O)O
0.5,,,1250,800,Cc1cc(CN2Cc3ccccc3C[C@@H]2C(=O)Nc2ccc(Cl)cc2Cl)ccc1OCC(=O)O
25,,2.6,> 30000,> 30000,Cc1cc(CN2Cc3ccccc3C2C(=O)Nc2ccc(Cl)cc2Cl)ccc1OCC(=O)O (racemic)
10,70,2.6,6300,2700,Cc1cc(CN2CCc3ccccc3C2C(=O)Nc2ccc(Cl)cc2Cl)ccc1OCC(=O)O (racemic)
500,,,,,Cc1cc(CN2Cc3ncccc3CC2C(=O)Nc2ccc(Cl)cc2Cl)ccc1OCC(=O)O (racemic)
2000,,,,,Cc1cc(CN2Cc3cccnc3CC2C(=O)Nc2ccc(Cl)cc2Cl)ccc1OCC(=O)O (racemic)
